Laboratory results taken from ChEMBL document CHEMBL1150956, “Antitubercular natural products: berberine from the roots of commercial Hydrastis canadensis powder. Isolation of inactive 8-oxotetrahydrothalifendine, canadine, beta-hydrastine, and two new quinic acid esters, hycandinic acid esters-1 and -2” (1998).

test system: Mycobacterium tuberculosis; test: Antimicrobial activity against recombinant Mycobacterium bovis BCG expressing pMV361 lux after 5 days by luciferase assay; type: functional; settings: variant bovis BCG, 120 h
In short: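 rBCG (pMV361 lux) in Middlebrook 7H9 broth at about 5e5 cfu/mL final inoculum. Compounds were tested at 0.1–50 µg/mL and at higher levels, with no-drug 1% DMSO growth controls. Tubes were incubated at 36 °C in ambient air. A 100 µL aliquot received 100 µL of 1 mM luciferin, and RLU were read at day 0 (within 30 min) and day 5. Inhibition was scored as a drop in luminescence.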

Question: `COc1c(O)ccc2c1C(=O)N1CCc3cc4c(cc3C1C2)OCO4` (stereo not given) was tested. Which MIC did it give?
Answer: > 50 µg/mL

Question: `COc1c(OC(C)=O)ccc2c1C(=O)N1CCc3cc4c(cc3C1C2)OCO4` (stereo not given) was tested. Which MIC did it give?
Answer: > 50 µg/mL

Question: With `COc1ccc2c(c1OC)C(=O)N1CCc3cc4c(cc3C1C2)OCO4` (stereo not given) as the molecule, how does the MIC read?
Answer: > 50 µg/mL

Question: How did the MIC turn out when `COc1ccc2cc3[n+](cc2c1OC)CCc1cc2c(cc1-3)OCO2.[Cl-]` [BERBERINE CHLORIDE] was run?
Answer: 200 µg/mL

Question: With `COc1ccc2c(c1OC)CN1CCc3cc4c(cc3[C@@H]1C2)OCO4` [CANADINE] as the molecule, how does the MIC read?
Answer: > 50 µg/mL
